Values after ≈ are worked out from the molar mass of the structure shown. Active and inactive are the calls of the source. The calls are words filed in the database; no cut-off is given here.
Assays:
[1] = Antibacterial activity against Escherichia coli JM109; type: functional
[2] = Inhibition of Staphylococcus aureus MurA
In short: (§1)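 Poly(His)-tagged MurA from E. coli BL21 Star (DE3) (0.1 mM IPTG, 18 °C, 24 h), purified by Co2+ affinity and gel filtration. At 25 °C, a 2-fold inhibitor series went to 33.3 µg/mL enzyme preincubated 10 min in 50 mM Tris-HCl pH 7.8 with UDP-GlcNAc. PEP started a 30 min reaction. Phosphate was read by malachite green-molybdate at A660 against standards. Means of four experiments ± SD.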

[3] = Inhibition of Escherichia coli MurA; in short: as §1
[4] = Antibacterial activity against Staphylococcus aureus SH1000; type: functional
[5] = Inhibition of Staphylococcus aureus MurZ
In short: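 Poly(His)-tagged MurZ was expressed in E. coli BL21 Star (DE3) by autoinduction and purified by Co2+ affinity and gel filtration. At 25 °C, a 2-fold inhibitor series was added to enzyme preincubated 10 min in 50 mM Tris-HCl pH 7.8 with UDP-GlcNAc. PEP started a 30 min reaction. Released phosphate was read by malachite green-molybdate at A660 against phosphate standards. Means of three experiments ± SD.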

[6] = Inhibition of MDH
[7] = Inhibition of chymotrypsin
[8] = system: UDP-N-acetylglucosamine 1-carboxyvinyltransferase (Escherichia coli K-12), P0A749 [C115D]; assay: Inhibition of Escherichia coli MurA C115D mutant
In short: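 Purified E. coli MurA C115D mutant protein was tested with inhibitor at up to 120 µM.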

UDP-N-acetylglucosamine 1-carboxyvinyltransferase (Escherichia coli K-12), P0A749 [C115D], sequence (P0A749 whole entry C115D): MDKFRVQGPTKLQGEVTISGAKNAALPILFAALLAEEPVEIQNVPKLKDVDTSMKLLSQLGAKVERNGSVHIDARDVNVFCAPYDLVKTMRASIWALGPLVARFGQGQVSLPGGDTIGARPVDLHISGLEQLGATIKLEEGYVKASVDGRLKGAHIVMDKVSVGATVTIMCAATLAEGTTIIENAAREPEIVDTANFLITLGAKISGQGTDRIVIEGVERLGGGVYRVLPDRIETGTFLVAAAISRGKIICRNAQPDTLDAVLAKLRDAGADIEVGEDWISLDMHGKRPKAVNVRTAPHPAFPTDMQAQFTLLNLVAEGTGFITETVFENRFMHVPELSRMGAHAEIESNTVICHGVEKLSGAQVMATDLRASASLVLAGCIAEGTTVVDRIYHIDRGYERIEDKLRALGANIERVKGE

| Structure (SMILES) | MIC [1] [µg/mL] | IC50 [2] [µM] | IC50 [3] [µM] | MIC [4] [µg/mL] | IC50 [5] [µM] | Activity [6] | Activity [7] | Activity [8] |
| --- | --- | --- | --- | --- | --- | --- | --- | --- |
| Cl.Cl.OCCN1CCN([C@@H]2CCc3ccccc3[C@H]2O)CC1 | > 256 | > 120 | > 120 | > 256 | > 120 | – | – | – |
| C[C@@H]1O[C@@H]1P(=O)(O)O [FOSFOMYCIN] | 8 (≈ 57.9 µM) | 1.36 | 0.46 | 16 (≈ 116 µM) | 1.37 | – | – | – |
| Cl.Cl.OCCN1CCN(C2CCc3ccccc3C2)CC1 (stereo not given) | > 256 | > 120 | > 120 | > 256 | > 120 | – | – | – |
| O=C1c2ccccc2CCC1C1CCCCC1 (stereo not given) | > 256 | > 120 | > 120 | > 256 | > 120 | – | – | – |

The remaining lines, values ahead:

| MIC [1] [µg/mL] | IC50 [2] [µM] | IC50 [3] [µM] | MIC [4] [µg/mL] | IC50 [5] [µM] | Activity [6] | Activity [7] | Activity [8] | Structure (SMILES) |
| --- | --- | --- | --- | --- | --- | --- | --- | --- |
| > 256 | 29 | 22.6 | 64 (≈ 168 µM) | 28.9 | inactive | inactive | – | COc1cc2c(cc1OC)C(=O)C(N1CCN(Cc3ccccc3)CC1)CC2 (stereo not given) |
| 128 | 12 | 8.53 | 64 | 22.9 | inactive | inactive | inactive | CN1CCN(C2CCc3ccccc3C2=O)CC1.Cl.Cl (stereo not given) |
| 256 | 17.4 | 3.13 | 128 | 18.8 | inactive | inactive | inactive | COc1cc2c(cc1OC)C(=O)C(N1CCN(CCO)CC1)CC2.Cl.Cl (stereo not given) |
| 128 | 12.5 | 22.5 | 8 | 16.1 | inactive | inactive | – | Cl.Cl.O=C1c2ccccc2CCC1N1CCN(CCO)CC1 (stereo not given) |

Reference: ChEMBL document CHEMBL1141516, “2-Aminotetralones: novel inhibitors of MurA and MurZ” (Bioorg Med Chem Lett, 2008)
